# Compound activity from PubChem.
# PLC-gamma1 inh: PLC-gamma1 enzyme inhibitors, primary screen, biochemical, fluorescence, purified enzyme; AID 720700, 2013; inhibition, % at 12.2 µM; fluorogenic substrate; 0.84% of 370,000 active
# ASAP1 GAP inh: inhibitors of human ASAP1 ArfGAP activity, primary screen, biochemical, fluorescence polarization; Arf-GAP with SH3 domain, ANK repeat and PH domain-containing protein 1 (Homo sapiens), …; ASAP1-stimulated ARF1 GTP hydrolysis, GDP FP detection; inhibition, % at 16.5 µM; 0.19% of 360,000 active; AID 624377, 2012; in the data active = inhibition above about 25%;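 note: 0% = vehicle with enzyme and substrate and 100% = no enzyme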
# PLCb3 inh: human PLC-beta3 inhibitors, primary screen, biochemical, fluorescence; 1-phosphatidylinositol 4,5-bisphosphate phosphodiesterase beta-3 (Homo sapiens), Q01970; Purified PLC-beta3, fluorogenic substrate; inhibition, % at 12.2 µM; 0.18% of 370,000 active; AID 720704, 2013; in the data active = inhibition above about 11%;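 note: 0% = median of compound wells on plate and 100% = full blocker control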
# Target sequence (Q01970 whole entry, looked up): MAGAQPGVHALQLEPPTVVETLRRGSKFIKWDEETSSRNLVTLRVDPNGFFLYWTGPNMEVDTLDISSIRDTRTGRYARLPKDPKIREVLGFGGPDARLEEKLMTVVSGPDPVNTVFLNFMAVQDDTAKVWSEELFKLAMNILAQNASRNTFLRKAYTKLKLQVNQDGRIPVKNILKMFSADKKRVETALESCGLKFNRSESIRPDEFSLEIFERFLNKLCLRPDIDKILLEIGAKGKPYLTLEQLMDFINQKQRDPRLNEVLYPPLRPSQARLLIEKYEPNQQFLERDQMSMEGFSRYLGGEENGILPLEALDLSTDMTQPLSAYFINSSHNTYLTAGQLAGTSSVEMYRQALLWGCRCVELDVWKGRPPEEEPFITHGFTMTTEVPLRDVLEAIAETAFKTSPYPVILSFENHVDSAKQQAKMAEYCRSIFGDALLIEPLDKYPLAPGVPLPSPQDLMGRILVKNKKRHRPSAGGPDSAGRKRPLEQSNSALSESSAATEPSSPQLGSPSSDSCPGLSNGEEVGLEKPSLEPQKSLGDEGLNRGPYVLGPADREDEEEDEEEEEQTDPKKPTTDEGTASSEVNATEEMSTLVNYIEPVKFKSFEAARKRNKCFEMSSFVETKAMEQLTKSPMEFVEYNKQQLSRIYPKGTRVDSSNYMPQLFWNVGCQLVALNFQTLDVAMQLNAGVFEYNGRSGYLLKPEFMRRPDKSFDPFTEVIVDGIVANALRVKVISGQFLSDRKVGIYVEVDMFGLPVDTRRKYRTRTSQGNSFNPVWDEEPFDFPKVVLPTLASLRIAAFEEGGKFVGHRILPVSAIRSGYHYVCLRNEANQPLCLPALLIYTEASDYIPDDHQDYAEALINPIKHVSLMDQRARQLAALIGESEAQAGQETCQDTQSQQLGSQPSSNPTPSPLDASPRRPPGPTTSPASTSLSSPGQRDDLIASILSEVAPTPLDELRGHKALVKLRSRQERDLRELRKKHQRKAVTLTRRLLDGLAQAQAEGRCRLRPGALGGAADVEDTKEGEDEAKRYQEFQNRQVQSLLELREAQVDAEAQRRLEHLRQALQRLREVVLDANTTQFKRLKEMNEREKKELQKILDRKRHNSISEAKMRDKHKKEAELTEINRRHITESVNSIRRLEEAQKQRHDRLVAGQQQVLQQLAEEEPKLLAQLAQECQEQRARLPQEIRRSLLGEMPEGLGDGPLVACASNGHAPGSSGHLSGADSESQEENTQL
# ARFGAP1 inh: inhibitors of rat ARFGAP1 GAP activity, primary screen, biochemical, fluorescence polarization, GDP tracer. ADP-ribosylation factor GTPase-activating protein 1 (Rattus norvegicus), Q62848. Arfgap1-stimulated ARF1 GTP hydrolysis, GDP FP detection. inhibition, % at 16.5 µM. 0.26% of 360,000 active;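 active = inhibition above a per-plate limit, mean inhibition of low control wells plus 3 SD, cut at about 25% in these data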;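 note: 0% = DMSO wells with enzyme and 100% = wells lacking Arfgap1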
#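 system = rat Arfgap1 catalytic domain, aa 1-136 | technique = FP, GDP Alexa 633 tracer displaced from anti-GDP antibody, 620/688 nm | compound = one concentration, 16.5 µM, DMSO 1.26% | medium = HEPES-based buffer, pH 7.5 | timing = compound-enzyme preincubation 20 min, reaction 120 min, detection 60 min, 25 °C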
# HGIII-sPLA2 inh: human group III sPLA2 inhibitors, primary screen, biochemical, QFRET, BODIPY PC-A2 liposome substrate | QFRET BODIPY PC-A2 liposome hydrolysis, fluorescence | inhibition, % at 12.2 µM | 0.56% of 370,000 active | AID 743126, 2013;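 active = inhibition above mean plus 3 SD of compounds lying within the high and low control bounds, cut at about 19% in these data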;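 note: 0% = median of test compound wells and 100% = no enzyme DMSO wells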
# PLCg1 ctr: PLC-gamma1 enzyme inhibitors, counter-screen for PLC-beta3 inhibitor project, biochemical, fluorescence; shares compounds with PLC-gamma1 inh; purified PLC-gamma1, fluorogenic substrate; inhibition, % at 12.3 µM; 3.1% of 3,300 active
# PLCbeta3 conf: PLC-beta3 inhibitor confirmation, biochemical, fluorescence, purified enzyme | inhibition, % at 12.3 µM | 1% of 3,300 active | shares compounds with PLC-gamma1 inh | fluorogenic substrate fluorescence; in the data active = inhibition above about 11%
# Numbers without * were called inactive; i = inactive; . = not tested or not shown. An excerpt weighted towards active compounds, which were near 1.9% of everything screened. Cut-off read from the data, not from the text of the source, unless noted: active = inhibition above about 9.5%; inactive = the rest.
SMILES,PLC-gamma1 inh,ASAP1 GAP inh,PLCb3 inh,ARFGAP1 inh,HGIII-sPLA2 inh,PLCg1 ctr,PLCbeta3 conf
Cc1ccc(Nc2nc(=O)c3cccnc3s2)cc1,11*,-1,2,8,-7,-6,-3
CCN(CC)S(=O)(=O)c1ccc(/C=C/C(=O)Nc2ccccc2N2CCOCC2)cc1,9.6*,5,-2,15,-3,4,-7
O=C(O)c1ccc(S(=O)(=O)NCC2CCCO2)cc1 (stereo not given),11*,8,-3,-2,6,-2,3
CC(C)(C)NCc1ccccc1OCc1cccs1,13*,8,11*,6,1,-5,-3
COc1cc(C=Nn2c(-c3cc(-c4ccccc4)n[nH]3)n[nH]c2=S)ccc1OC(C)=O,4,.,-1,.,13,.,.
Cc1ccc(C(=O)N2CCN(S(=O)(=O)c3ccc(C)cc3)CC2)cc1,-2,-13,3,9,0,.,.
CCc1ccc(S(=O)(=O)c2nnn3c2nc(NCCNC(C)=O)c2ccccc23)cc1,-7,-12,-8,-3,6,.,.
CCCCC(=O)Nc1cc(NC(=O)CCCC)cc(C(=O)O)c1,15*,-5,6,-4,3,-5,0
CC(C)[C@@H]1OC(=O)[C@@H]2CCCN2C(=O)[C@H](C)OC(=O)[C@H](C)[C@@H](C(C)C)NC(=O)[C@@H]2CCCN2C(=O)[C@H]([C@H](C)Cc2ccccc2)NC(=O)[C@@H]2CCCN2C(=O)[C@@H](C(C)C)N(C)C1=O,-1,.,1,.,-7,.,.
CCOc1ccc(CCNC(=O)C2CCCN(S(=O)(=O)N3CCCCC3)C2)cc1OCC (stereo not given),0,3,2,-1,0,.,.
O=C1CCCN2N=C(SCC(=O)N3N=C(c4ccc(Br)cc4)CC3c3ccc(F)cc3)SC2=N1 (stereo not given),14*,16,-4,-6,-27,1,-1
COc1ccccc1/C=C/C(=O)OCCN1C(=O)c2ccccc2C1=O,11*,-4,-4,19,-2,-14,-12
COC(=O)[C@]12C[C@H](CC(=O)N3CCCC3)C(=O)N(Cc3ccco3)C1=C[C@H](C1CCCC1)O[C@@H]2C,2,.,1,.,0,.,.
C=CCOc1ccc(/C=N/NC(=O)c2cc3c(OC)cc(OC)cc3[nH]2)cc1,-269,14,-370,10,-31,.,.
CCOC(=O)N1CCN(S(=O)(=O)N2CCCC(C(=O)NCCc3ccc(OCC)c(OCC)c3)C2)CC1 (stereo not given),12*,0,2,-4,2,-4,-6
Cc1ccc2c(CSc3nncn3C)cc(=O)oc2c1C,11*,2,5,-12,-8,-9,-1
CC(=O)c1ccc(N2CCN(C(=O)CCCn3c(=O)[nH]c4ccccc4c3=O)CC2)cc1,-3,-2,-13,7,-5,.,.
Cc1ccc(NP(=O)(c2ccc(N(C)C)cc2NC(=O)c2cccs2)N2CCOCC2)cc1 (stereo not given),6,-4,14*,4,3,-25,-26
O=C(Nc1ccccc1)OCCN1CCCC12CCC(c1ccccc1)CC2 (stereo not given),5,.,-2,.,7,.,.
O=C(NCC(=O)N1CCc2ccccc2C1)c1ccccc1Cl,-2,0,2,4,0,.,.
Cc1[nH]c2ccccc2c1C(=O)c1c(N)[nH]c(C(=O)c2ccc(Br)cc2)c1-c1ccc(Br)cc1,-5,-1,-3,3,-5,.,.
COc1ccc(CN2CCOCCOCCOCC2)cc1,8,11,13*,-2,8,7,4
NC(c1csc(Nc2ncccn2)n1)c1ccccc1Cl (stereo not given),12*,1,11,1,8,-8,0
COC(=O)C1CN(C2CCCC2)CCS(=O)(=O)N1Cc1ccc(OC)cc1 (stereo not given),-1,.,-2,.,-2,.,.
CCS(=O)(=O)Nc1c(C)n(C)n(-c2ccccc2)c1=O,9.6*,6,8,15,-4,-7,-3
SMILES,PLC-gamma1 inh,ASAP1 GAP inh,PLCb3 inh,ARFGAP1 inh,HGIII-sPLA2 inh,PLCg1 ctr,PLCbeta3 conf
CSCCC(NC(=O)C12CC3CC(CC(C3)C1)C2)C(=O)OCC(=O)c1ccc(C)cc1 (stereo not given),11*,1,-25,3,12,-1,-3
CCCOc1ccccc1Cn1c(=O)oc2ccc(C)cc21,-1,-8,0,-14,4,.,.
O=C(OCc1cn(Cc2cccc(F)c2)nn1)N1CCCCC1,-1,.,1,.,5,.,.
Cc1ccc(Cn2nnc3c(=O)[nH]c(C4CCN(S(=O)(=O)c5cc(C)ccc5C)CC4)nc32)cc1,12*,-3,3,-17,-38,6,4
COc1ccc(OC)c(S(=O)(=O)NC(=O)C2(C)CCN2C(=O)Cc2ccccc2Cl)c1 (stereo not given),-2,7,3,-3,6,.,.
Nn1cnnc1N/N=C/c1ccc(Cl)c([N+](=O)[O-])c1,12*,6,5,4,-2,-4,-1
O=C(N/N=C/c1ccncc1)c1cc2ccccc2cc1O,-6,13,-21,-8,-7,.,.
Cc1ccc(C(=O)NCc2ccco2)cc1[N+](=O)[O-],3,-6,1,-3,0,.,.
O=C(NC1CCCCC1)c1cc(-c2ccc(Cl)cc2)on1,7,4,1,2,19,.,.
CN(C(=O)CNC(=O)c1ccccc1OCC(=O)Nc1ccc(I)cc1)c1ccccc1,-1,.,-1,.,-1,.,.
O=C(CN1CCN(C(=O)c2ccccc2)CC1)Nc1ccc(Br)cn1,12*,5,3,11,8,-2,-3
COCCCN1C(=O)[C@H](CC(=O)N2CCCCC2)[C@]2(C(=O)OC)CCCCC=C12,2,.,2,.,5,.,.
COCCCNc1nc2c(c(=O)n(Cc3ccc(OC)cc3)c(=O)n2C)n1C,10*,1,3,-1,15,-2,-10
CCOc1ccc(-n2c(SCC(=O)Nc3ccc(S(=O)(=O)Nc4nccs4)cc3)nnc2-c2ccc(C(C)(C)C)cc2)cc1,5,.,1,.,-78,.,.
COc1ccc(C2=NOC(Cn3nc(-c4ccccc4)cc3C(=O)NCc3cccc(Br)c3)C2)cc1 (stereo not given),-21,-2,16*,18,8,-2,-1
CN1C=CC(=C[N+](=O)[O-])N(C)C1=O,12*,-13,6,17,0,-3,-3
COC(=O)[C@]12CCCCC=C1N(Cc1ccc(Cl)cc1Cl)C(=O)[C@H](CC(=O)N1CCC(c3ccccc3)CC1)C2,12*,0,-5,9,12,7,3
Clc1ccc([C@H]2OC[C@@]3(CNCCc4c[nH]c5ccccc45)CS[C@H](c4ccc(Cl)cc4)N23)cc1,-1,.,2,.,-4,.,.
